Data taken from ChEMBL document CHEMBL1121468, “Synthesis and blood pressure lowering activity of 3-(substituted-amino)-1,2,4-benzothiadiazine 1-oxide derivatives” (1980).
The source made the active and inactive calls. No cut-off for these calls is given here.

Experiments:
Oryctolagus cuniculus [1] = assay: Minimum effective dose level to give significant blood pressure lowering effect in normotensive rabbits after administering intravenously; assay type: functional; conditions: iv; for minimal effective dose: read-out: MED
Procedure, shortened: (§1)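 Conscious rabbits held in a stock. After 30 min, a 30-min control recording was taken, then drug was given into an ear vein and recording continued for 120 min. Mean arterial pressure (electrically damped) and heart rate were averaged at 10-min intervals over 120 min. The dose was adjusted to the minimum giving p < 0.05 lowering; in practice a ≥10 mmHg mean fall was significant. Vehicle: saline with 2% Emulphor EL-620.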

Rattus norvegicus [2] = assay: Percentage blood pressure lowering in spontaneously hypertensive rats within 3 hr of intraperitoneal administration at 1.0 mg/kg; assay type: functional
Procedure, shortened: (§2)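 Male Wistar/Kyoto SHR, about 6 months old, 300–400 g, housed four per cage with chow and water ad libitum. Drug given ip as a suspension in saline with 2% Emulphor EL-620. Systolic pressure was measured indirectly, mostly with photoelectric sensors at 25 °C, and earlier by a modified Friedman–Freed method with 30–45 s warming at 32 °C. Reported value: maximum % lowering within 3 h, mean ± SE.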

Rattus norvegicus [3] = assay: Percentage blood pressure lowering in spontaneously hypertensive rats within 3 hr of intraperitoneal administration at 50 mg/kg; assay type: functional; procedure, shortened: as §2
Rattus norvegicus [4] = assay: Percentage blood pressure lowering in spontaneously hypertensive rats within 3 hr of intraperitoneal administration at 20 mg/kg; assay type: functional; procedure, shortened: as §2
Rattus norvegicus [5] = assay: Percentage blood pressure lowering in spontaneously hypertensive rats within 3 hr of intraperitoneal administration at 2 mg/kg; assay type: functional; procedure, shortened: as §2
Rattus norvegicus [6] = assay: Percentage blood pressure lowering in spontaneously hypertensive rats within 3 hr of intraperitoneal administration at 50 mg/kg; Not statistically significant; assay type: functional; procedure, shortened: as §2
Rattus norvegicus [7] = assay: Percentage blood pressure lowering in spontaneously hypertensive rats within 3 hr of intraperitoneal administration at 20 mg/kg; Not statistically significant; assay type: functional; procedure, shortened: as §2
Oryctolagus cuniculus [8] = assay: Minimum effective dose level to give significant blood pressure lowering effect in normotensive rabbits after administering intravenously; NA denotes not active at 2.5 mg/kg; assay type: functional, organism-based; parameters: dose 2.5 mg/kg; procedure, shortened: as §1
Rattus norvegicus [9] = assay: Percentage blood pressure lowering in spontaneously hypertensive rats within 3 hr of intraperitoneal administration at 5 mg/kg; assay type: functional; procedure, shortened: as §2
Rattus norvegicus [10] = assay: Percentage blood pressure lowering in spontaneously hypertensive rats within 3 hr of intraperitoneal administration at 25 mg/kg; assay type: functional; procedure, shortened: as §2
Oryctolagus cuniculus [11] = assay: Mean blood pressure lowering in normotensive rabbits over 2 h of intravenous administration at 0.008 mg/kg
Rattus norvegicus [12] = assay: Percentage blood pressure lowering in spontaneously hypertensive rats within 3 hr of intraperitoneal administration at 0.5 mg/kg; assay type: functional; procedure, shortened: as §2
Oryctolagus cuniculus [13] = assay: Mean blood pressure lowering in normotensive rabbits over 2 hr of intravenous administration at 0.125 mg/kg
Rattus norvegicus [14] = assay: Percentage blood pressure lowering in spontaneously hypertensive rats within 3 hr of intraperitoneal administration at 10 mg/kg; assay type: functional; procedure, shortened: as §2

SMILES | minimal effective dose (Oryctolagus cuniculus [1]) [mg/kg] | BP decrease (Rattus norvegicus [3]) [%] | other results
COc1cc2c(cc1OC)S(C)(=O)=NC(N1CCN(C(=O)c3nnc(SC)o3)CC1)=N2.Cl (configuration not stated) | 0.2 |  | BP decrease (Rattus norvegicus [2]): 14%
COc1cc2c(cc1OC)S(C)(=O)=NC(N1CCC(c3ccccc3)CC1)=N2.Cl (configuration not stated) | 0.16 | 30.2 | 
COc1cc2c(cc1OC)S(C)(=O)=NC(N1CCC(OC(C)=O)CC1)=N2.Cl (configuration not stated) | 0.25 |  | BP decrease (Rattus norvegicus [4]): 43%
COc1cc2c(cc1OC)S(C)(=O)=NC(NCc1ccccc1)=N2.Cl (configuration not stated) | 1.25 | 28.9 | 
COc1cc2c(cc1OC)S(=O)(C(C)C)=NC(N1CCN(C(=O)c3ccco3)CC1)=N2.Cl (configuration not stated) |  | 34.3 | 
CCOc1cc2c(cc1OCC)S(C)(=O)=NC(N1CCN(C(=O)c3ccco3)CC1)=N2.Cl (configuration not stated) | 2.5 | 16.4 | 
CCS1(=O)=NC(N2CCN(C(=O)c3ccco3)CC2)=Nc2cc(OC)c(OC)cc21.Cl (configuration not stated) | 2.5 | 18.2 | 
COc1cc2c(cc1OC)S(C)(=O)=NC(N(C)C)=N2.Cl (configuration not stated) | 0.125 | 24.8 | 
COc1cc2c(cc1OC)S(=O)(c1ccccc1)=NC(N1CCN(C(=O)c3ccco3)CC1)=N2.Cl (configuration not stated) | 1.25 | 26.1 | 
COc1cc2c(cc1OC)S(C)(=O)=NC(N1CCC(O)(c3ccccc3)CC1)=N2.Cl (configuration not stated) |  | 21.4 | 
COc1cc2c(cc1OC)S(C)(=O)=NC(N1CCC(n3c(O)nc4ccccc43)CC1)=N2.Cl (configuration not stated) | 2.5 | 22.5 | 
COc1cc2c(cc1OC)S(C)(=O)=NC(N1CCN(Cc3ccccc3)CC1)=N2.Cl.Cl (configuration not stated) | 2.5 | 32.9 | 
CCN(CC)C1=Nc2cc(OC)c(OC)cc2S(C)(=O)=N1.Cl (configuration not stated) | 0.04 |  | BP decrease (Rattus norvegicus [5]): 37.3%
CNC1=Nc2cc(OC)c(OC)cc2S(C)(=O)=N1.Cl (configuration not stated) | 0.16 |  | BP decrease (Rattus norvegicus [6]): 11.3%
COc1cc2c(cc1OC)S(C)(=O)=NC(N1CCN(C)CC1)=N2.Cl.Cl (configuration not stated) | 5 | 19.7 | 
COc1cc2c(c(OC)c1OC)S(C)(=O)=NC(N1CCN(C(=O)c3ccco3)CC1)=N2.Cl (configuration not stated) | 0.04 | 20.6 | 
COc1cc2c(cc1OC)S(C)(=O)=NC(N1CCC(C#N)(c3ccccc3)CC1)=N2.Cl (configuration not stated) |  |  | BP decrease (Rattus norvegicus [6]): 1.6%
COc1cc2c(cc1OC)S(C)(=O)=NC(NC(C)C)=N2.Cl (configuration not stated) | 2.5 | 17.7 | 
COc1cc2c(cc1OC)S(C)(=O)=NC(N1CCCCC1)=N2.Cl (configuration not stated) | 1.25 |  | BP decrease (Rattus norvegicus [6]): 17.1%
COc1cc2c(cc1OC)S(C)(=O)=NC(N1CCCN(C(=O)c3ccco3)CC1)=N2.Cl (configuration not stated) | 1.25 |  | BP decrease (Rattus norvegicus [7]): -1%
CS1(=O)=NC(N2CCN(C(=O)c3ccco3)CC2)=Nc2cc3c(cc21)OCO3.Cl (configuration not stated) |  | 18.2 | BP decrease (Oryctolagus cuniculus [8]): inactive
COc1cc2c(cc1OC)S(C)(=O)=NC(N1CCC(O)CC1)=N2.Cl (configuration not stated) | 0.625 |  | BP decrease (Rattus norvegicus [9]): 56.9%
COc1cc2c(cc1OC)S(C)(=O)=NC(N1CCN(c3ccccc3)CC1)=N2.Cl.Cl (configuration not stated) | 0.625 |  | BP decrease (Rattus norvegicus [10]): 30.8%
COc1cc2c(cc1OC)S(C)(=O)=NC(N1CCN(C(=O)c3ccccc3)CC1)=N2.Cl (configuration not stated) | 0.312 | 25.5 | 
COc1cc2c(cc1OC)S(C)(=O)=NC(Nc1ccccc1)=N2.Cl (configuration not stated) | 1 | 19.9 | 
COc1cc2c(cc1OC)S(C)(=O)=NC(N1CCN(C(=O)c3ccco3)CC1)=N2.Cl (configuration not stated) |  |  | BP decrease (Oryctolagus cuniculus [11]): 11.9 mmHg; BP decrease (Rattus norvegicus [12]): 28.8%; BP decrease (Oryctolagus cuniculus [13]): 24.8 mmHg
COc1cc2c(cc1OC)S(C)(=O)=NC(N1CCC(C(=O)c3ccccc3)CC1)=N2.Cl (configuration not stated) |  |  | BP decrease (Rattus norvegicus [5]): 25.8%
COc1cc2c(cc1OC)S(C)(=O)=NC(N1CCC(C(O)c3ccccc3)CC1)=N2.Cl (configuration not stated) | 0.008 |  | BP decrease (Rattus norvegicus [14]): 40.9%
COc1cc2c(cc1OC)S(C)(=O)=NC(N1CCNCC1)=N2.Cl.Cl (configuration not stated) | 10 |  | BP decrease (Rattus norvegicus [6]): 9.1%
COc1cc2nc(N3CCN(C(=O)c4ccco4)CC3)nc(N)c2cc1OC.Cl [PRAZOSIN HYDROCHLORIDE] |  |  | MED (Oryctolagus cuniculus [1]): 0.025 mg/kg; BP decrease (Rattus norvegicus [12]): 14.7%
